Source: ChEMBL document CHEMBL4043073, “Boronic Acid Modifications Enhance the Anti-Influenza A Virus Activities of Novel Quindoline Derivatives” (J Med Chem, 2017)
The source made the active and inactive calls. The calls are words filed in the database; no cut-off is given here.

How the values were obtained:
[1] = Antiviral activity against Influenza A virus (A/California/04/2009(H1N1)) infected in MDCK cells assessed as virus yeild reduction preincubated with virus at 37 degC for 1 hr followed by viral infection for 1 hr measured after 3 days by crystal violet staining based plaque assay; type: functional, cell-based
In short: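 Plaque reduction: about 50–100 PFU/well of PR8, Cal09 or Minnesota preincubated with compound (0–10 μM) 1 h at 37 °C. Mixture then adsorbed to MDCK monolayers 1 h at 4 °C. Overlay was DMEM with 1.5% agarose, DEAE-dextran and 1 μg/mL TPCK-trypsin for 3 days at 37 °C. Glutaraldehyde fix, crystal violet stain, plaque count; IC50 derived; n = 4.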

[2] = system: Vero; assay: Inhibition of Influenza A virus (A/Puerto Rico/8/34(H1N1)) hemagglutinin expressed in African green monkey Vero cells assessed as reduction in acid-induced syncytium formation treated at pH 5 for 10 mins measured after 2 hrs by Hema3Stat Pak-staining based microscopic analysis; type: cell-based; conditions: Influenza A virus (A/Puerto Rico/8/1934(H1N1))
In short: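 Vero cells transfected with PR8 HA plasmid. At 16 h HA was cleaved with 5 μg/mL TPCK-trypsin for 15 min at 37 °C. Cells were preincubated with compound 15 min at 37 °C, then held at pH 5.0 with compound for 10 min at 37 °C. After rinsing, cells were kept 2 h in 10% FBS medium, stained with Hema3Stat Pak and examined for syncytia by microscopy.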

[3] = system: Influenza A virus; assay: Antiviral activity against Influenza A virus (A/Puerto Rico/8/34(H1N1)) infected in MDCK cells assessed as reduction in virus titer preincubated with virus for 1 hr followed by viral infection measured after 24 hrs by crystal violet staining based plaque assay; type: functional, cell-based; conditions: A/Puerto Rico/8/1934(H1N1)
In short: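 PR8 (MOI 1.0) preincubated with compound (2.5–10 μM) 1 h at 37 °C, then used to infect MDCK cells. After adsorption, medium with the same compound concentration was added. At 24 h p.i. supernatant virus titer was measured by plaque assay; n = 3.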

O=C(Nc1ccccc1Nc1c2ccccc2nc2c1[nH]c1ccccc12)c1cccc(B(O)O)c1
IC50 [1]: 3700 nM | inhibition [2]: inactive | Activity [3]: Dose-dependent effect | IC50 [3]: 2200 nM
